As usually defined, the inhibition is the percentage by which the read-out fell short of the control. Broadly, the IC50 is the point on the concentration scale where inhibition reaches its midpoint. For orientation: Kd means the free concentration of one partner at which half of the binding sites on the other are occupied at equilibrium, for simple one-to-one binding.

Molecules are shown by their SMILES. The source made the active and inactive calls. The calls are words filed in the database; no cut-off is given here.

The source of these data is ChEMBL document CHEMBL4024789, “Neutral Porphyrin Derivative Exerts Anticancer Activity by Targeting Cellular Topoisomerase I (Top1) and Promotes Apoptotic Cell Death without Stabilizing Top1-DNA Cleavage Complexes” (J Med Chem, 2018).

Assay [1] addresses T1, DNA topoisomerase 1 (Homo sapiens) (UniProt P11387).
T1 sequence (whole entry): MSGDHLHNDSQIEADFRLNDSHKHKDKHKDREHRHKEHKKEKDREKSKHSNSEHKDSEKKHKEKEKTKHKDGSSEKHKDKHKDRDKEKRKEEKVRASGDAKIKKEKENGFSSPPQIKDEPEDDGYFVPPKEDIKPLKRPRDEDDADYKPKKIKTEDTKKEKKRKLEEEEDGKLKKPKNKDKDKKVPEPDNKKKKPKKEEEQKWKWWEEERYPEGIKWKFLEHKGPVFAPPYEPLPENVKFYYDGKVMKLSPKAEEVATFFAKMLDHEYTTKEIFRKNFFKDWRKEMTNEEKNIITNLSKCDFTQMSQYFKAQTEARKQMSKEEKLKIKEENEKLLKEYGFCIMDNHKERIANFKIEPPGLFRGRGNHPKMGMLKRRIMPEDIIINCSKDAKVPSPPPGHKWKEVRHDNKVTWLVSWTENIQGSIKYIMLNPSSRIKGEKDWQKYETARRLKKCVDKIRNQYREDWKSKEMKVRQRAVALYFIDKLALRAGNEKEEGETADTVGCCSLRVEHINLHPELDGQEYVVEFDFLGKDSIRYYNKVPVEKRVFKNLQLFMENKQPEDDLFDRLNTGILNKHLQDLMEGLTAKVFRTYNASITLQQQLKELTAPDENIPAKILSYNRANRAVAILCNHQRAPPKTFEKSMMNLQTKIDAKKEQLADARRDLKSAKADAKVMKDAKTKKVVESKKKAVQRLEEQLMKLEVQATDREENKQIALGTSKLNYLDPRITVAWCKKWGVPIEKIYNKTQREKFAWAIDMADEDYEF
Briefly: Ratio of compound effect for inhibition of recombinant human topoisomerase-1 expressed in baculovirus infected sf9 cells preincubated for 5 mins followed by substrate addition to compound effect for recombinant human topoisomerase-1 expressed in baculovirus infected sf9 cells simultaneously incubated with substrate. Summed up: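 Recombinant human Top1 purified from baculovirus-infected Sf-9 cells; 30 fmol enzyme with 90 fmol supercoiled pBS (SK+) DNA (3:1 molar ratio) in relaxation buffer. Compound either preincubated with enzyme 5 min before DNA, or added simultaneously; then 37 °C, 15 min. Relaxation on 1% agarose; % inhibition quantified, EC50 from three experiments (mean ± SD).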

Assay [2] addresses T1, DNA topoisomerase 1 (Homo sapiens). Briefly: Inhibition of topoisomerase-1- genomic DNA cleavage complex in human MCF7 cells at 20 uM after 12 hrs by ICE assay. The class given is cell-based. The method, boiled down: (§1)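 ICE bioassay in MCF7 cells. Treatment was CPT (10 μM) or compound (20 μM) for 12 h, or CPT for 6 h then compound for a further 6 h. Genomic DNA (0.5–4 μg) probed with anti-Top1 antibody. Quantified with n = 3, ± SEM, t test.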

For assay [3] the target is unchanged. In words: Inhibition of recombinant human topoisomerase-1 expressed in baculovirus infected sf9 cells at 1 uM using supercoiled pBS SK(+) DNA as substrate preincubated for 5 mins followed by substrate addition measured after 15 mins by ethidium bromide staining based agarose gel electrophoresis method relative to control. The method, boiled down: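 Relaxation assay: 90 fmol supercoiled pBS (SK+) DNA with 30 fmol recombinant Top1 (Sf-9/baculovirus). Compound either preincubated with Top1 for 5 min before DNA addition, or added simultaneously with DNA; then 37 °C for 15 min. Vehicle 2% DMSO. Read on 1% agarose gel. EC50 from mean ± SD of three experiments.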

Assay [4] relates to MCF7. In words: Cytotoxicity against human MCF7 cells transfected with control SiRNA assessed as reduction in cell viability by MTT assay. The class given is functional, cell-based. Summed up:
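MCF7 cells transfected with Top1 or control siRNA for 72 h; knockdown confirmed by Western blot with actin as loading control. Percent survival then plotted against compound concentration.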

For assay [5], the target named is T1, DNA topoisomerase 1 (Homo sapiens). In words: Inhibition of recombinant human topoisomerase-1 expressed in baculovirus infected sf9 cells assessed as reduction in cleavage complex formation with supercoiled pBS SK(+) DNA at 10 to 50 uM after 30 mins by ethidium bromide staining based agarose gel electrophoresis method. The method, boiled down: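 Plasmid cleavage assay: 50 fmol supercoiled pBS (SK+) with 100 fmol recombinant Top1 plus compound or CPT, or Top1 with CPT before compound addition, at 37 °C for 30 min. Nicked (form II) and supercoiled (form I) DNA resolved by gel.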

A further assay deals with T2, DNA topoisomerase 1 (Homo sapiens, UniProt P11387).
T2 sequence (P11387 whole entry): T1 sequence (whole entry)
Briefly: Binding affinity to recombinant human topoisomerase-1 expressed in baculovirus infected sf9 cells by spectrofluorimetric method. Summed up:
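Purified Top1 (200 nM) incubated with compound at 0–11 μM, 25 °C, 10 min. Tryptophan emission read at 350 nm (ex 295 nm). Fraction bound B = (F0 – F)/Fmax, with Fmax taken from a double-reciprocal 1/(F0 – F) vs 1/[X] plot; KD derived from this. Mean ± SD, n=3.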

Assay [6] has as its system MCF7. Briefly: Induction of apoptosis in human MCF7 cells at 10 to 20 uM after 12 hrs in presence of ROS inhibitor NAC by Annexin V-FITC/propidium iodide staining based confocal laser microscopic method relative to control. The assay is classed as functional, cell-based. Summed up:
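MCF7 cells treated for 12 h, with or without 30 min pretreatment with NAC (10 mM). Phosphatidylserine stained with annexin V-FITC, nuclei counterstained with propidium iodide, imaged by confocal microscopy. Annexin V(+) fraction scored from about 100 cells (average ± SEM).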

In assay [7] the test system is MCF7. Briefly: Induction of DNA strand breaks in human MCF7 cells at 10 to 20 uM after 12 hrs by alkaline comet assay relative to control. The assay is classed as functional. The method, boiled down: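 MCF7 cells exposed 12 h; some pretreated with NAC (10 mM) for 30 min first. Alkaline comet assay; mean comet tail scored over 20–25 cells (average ± SEM).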
For assay [8], the target named is T1, DNA topoisomerase 1 (Homo sapiens). Briefly: Inhibition of CPT-induced recombinant human topoisomerase1-[…] cleavage complex at 10 to 50 uM after 30 mins using topoisomerase1 expressed in baculovirus infected sf9 cells by […].
The target is the same in assay [9]. Briefly: Inhibition of […]-induced topoisomerase-1- genomic DNA cleavage complex in human MCF7 cells at 20 uM after 6 hrs by ICE assay. The class given is cell-based. The method, boiled down: as §1
The next assay relates to HCT-116. In words: Cytotoxicity against human HCT116 cells assessed as reduction in cell viability by MTT assay. The assay is classed as functional, cell-based. The method, boiled down:
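Survival of each cell line measured across a range of compound concentrations. Percent inhibition of viability at each concentration calculated against untreated control and IC50 estimated. MEFs were TDP1+/+ and TDP1–/– primary cells. Mean ± SD of at least three experiments in duplicate.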
In general terms: Tetrazolium dyes change colour on reduction, which living cells bring about.

Assay [10] has as its target T1, DNA topoisomerase 1 (Homo sapiens). In words: Binding affinity to recombinant human topoisomerase-1 expressed in baculovirus infected sf9 cells assessed as intrinsic tryptophan fluorescence quenching up to 1.25 uM by Job's plot analysis. The method, boiled down: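 Job plot by continuous variation: Top1 (from Sf-9 cells infected with recombinant baculovirus) and compound varied to a combined final 1.25 μM. Tryptophan fluorescence quenching read at 350 nm with excitation at 295 nm. Mean ± SD of three independent experiments.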

In assay [11] the test system is MCF7. In words: Induction of apoptosis in human MCF7 cells at 10 to 20 uM after 12 hrs by Annexin V-FITC/propidium iodide staining based confocal laser microscopic method relative to control. The assay is classed as functional. The method, boiled down: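 MCF7 cells exposed 12 h, with or without NAC (10 mM) 30 min pretreatment. Phosphatidylserine detected with annexin V-FITC, nuclei counterstained with PI, confocal imaging; annexin V-positive cells counted from ~100 cells (average ± SEM).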

`CN(C)c1ccc(-c2c3nc(c(-c4ccc(N(C)C)cc4)c4ccc([nH]4)c(-c4ccc(C(=O)O)cc4)c4nc(c(-c5ccc(C(=O)O)cc5)c5ccc2[nH]5)C=C4)C=C3)cc1`: the Ratio in [1] fell in the range of 2 to 3. Besides, the inhibition result in [2], in [5], in assay [8] and in assay [9] was “Active” throughout. Besides, the inhibition in [3] was in the range of 85 to 99%. For the same molecule, the results for the IC50 in the assay on MCF7 [4] and in the assay with HCT-116 were 2240 nM and 4390 nM, respectively. Also, the Kd at DNA topoisomerase 1 came to 381 nM. The outcome in the assay on MCF7 [6] was inactive. Also, the “fold change (FC)” value is given as 8 with MCF7 [7] and 7 with MCF7 [11]. Moreover, the outcome in assay [10] was Active.
